Results from ChEMBL document CHEMBL4513216, “Probing the Open Global Health Chemical Diversity Library for Multistage-Active Starting Points for Next-Generation Antimalarials” (ACS Infect Dis, 2020).

Test: Toxicity liver stage against HepG2, at 10uM
Assay type: cell-based
Parameters: test concentration 10 uM, cell line HepG2-A16-CD81EGFP
Conditions: human, HepG2-A16-CD81EGFP cells; read-out: INHIBITION
How it was run: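 Uninfected HepG2-A16-CD81EGFP cells, 3 × 10^3 per well, 1536-well, plated on prespotted compound at 10 μM final, parasite-free screening media added to match infected plates; puromycin 10 μM positive, DMSO 0.5% negative; run in parallel with 48 h PbLuc assay at 37 °C, 5% CO2; viability by CellTiter-Glo luminescence, normalized to controls.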

| Compound | cytotoxicity at 10 µM |
| --- | --- |
| Cc1nnc2n1CCN(C(C(N)=O)c1ccc(F)cc1)C2 (configuration not stated) | -13.5% |
| CC(C)CNC(=O)Cn1ccc2ccccc21 | -43.4% |
| CC(C)Cc1nc(NC(=O)c2cccnc2)n[nH]1 | -1.18% |
| CC(=O)Nc1cccc2c1ccn2CC(=O)Nc1ncc[nH]1 | 5.83% |
| COc1cccc(NC(=O)CC2Cn3ncnc3NC2=O)c1 (configuration not stated) | 4.4% |
| CCOc1ccc2oc(-c3cn(C)nc3C)c(O)c(=O)c2c1 | 7.72% |
| CNC(=O)c1ccc(C2CN(c3cc(C)nc(N)n3)CCO2)nc1 (configuration not stated) | 2.02% |
| CO[C@H]1CN(Cc2nc3ccccc3n2C)C[C@@]12CCCO2 | 4.32% |
| Cc1nc(CN2CCC2(CCCc2ccccn2)C(=O)N(C)C)co1 (configuration not stated) | 11.4% |
| Cc1nc(C)c(C(=O)N2Cc3ccccc3OCC2Cn2ccnc2)o1 (configuration not stated) | 7.92% |
| Cc1cc(C)nc(N2CCC(Cn3cc(C(=O)N(C)C)cn3)CC2)n1 | 6.28% |
| Fc1ccccc1Oc1nccnc1C1CCN(C2CCOCC2)CC1 | 13.9% |
| CNc1cc(C2CN(C(=O)c3cnn(C)c3)CCO2)nc(C)n1 (configuration not stated) | -5.42% |
| NCc1cccc(-c2cccnc2C(=O)NCCN2CCOCC2)c1 | -1.29% |
| CN(C)S(=O)(=O)N1CCCC(c2ccncn2)C1 (configuration not stated) | -15.3% |
| C=C(C)CN1CCN(Cc2cnc(OC)nc2)CC1 | 5.16% |
| Cc1noc(C2(C)CCCN(C(=O)c3cccnc3)C2)n1 (configuration not stated) | -13.4% |
| O=C(c1cccnn1)N1C[C@@H]2CC[C@H](Oc3cccc(F)c3)[C@@H]2C1 | -13.6% |
| Cc1nc(Nc2cnccn2)cc(C2CCCN2C2CCOCC2)n1 (configuration not stated) | -17.3% |
| COc1ccc(CN(C)[C@@H]2CN(C(=O)c3ccccc3)C[C@H]2O)cc1 | -2.64% |
| CCCn1cc(CN2CCCC2c2nccc(CN(C)C)n2)cn1 (configuration not stated) | 19.7% |
| CC1(C(=O)N2CCOCC2)CN(Cc2ccccc2F)CCO1 (configuration not stated) | 2.03% |
| CCn1cnnc1CCNC(=O)c1ccc(Br)cc1F | -29.7% |

| Compound | cytotoxicity at 10 µM |
| --- | --- |
| CC(C)c1nnc(NC(=O)NCc2cccnc2NCCN(C)C)s1 | 3.92% |
| Cc1cc(CC(=O)N(C)Cc2cccc(OC(C)C)c2)n[nH]1 | 1.1% |
| Cc1nn(C)c(C)c1NC(=O)CN1CCOC(CN(C)C)C1 (configuration not stated) | -8.72% |
| CC(C)n1cnnc1CNC(=O)CCCOc1ccccc1Cl | -3.51% |
| CN(CC1COc2ccccc2O1)C(=O)C1=NN(C)C(=O)CC1 (configuration not stated) | -52.2% |
| N#Cc1ccc(CN2CCN(Cc3ccncc3Cl)CC2=O)cc1 | 6.43% |
| CNC(=O)c1cccc(NCCOc2ccc(CC#N)cc2)c1C | -0.662% |
| COc1ccc(N(CCC(N)=O)C(=O)CSc2ccc(Cl)cc2)cc1 | -4.37% |
| O=C(Cn1ccc(=O)[nH]c1=O)Nc1ccccc1F | -0.691% |
| Cc1c(C(=O)N2CCCSCC2)nnn1-c1ccccc1Cl | 8.31% |
| COCCCn1nnc(C2(NC(=O)c3ccccc3)CCCC2)n1 | 9.24% |
| CS(=O)(=O)NCCC(=O)N1CCCC1c1noc(C2CC2)n1 (configuration not stated) | -10.4% |
| COCCNC(=O)Nc1ccc(C(=O)N2CCSCC2)cc1C | -2.13% |
| CCOC(=O)N1CCN(CC(=O)Nc2ccc(F)cc2Cl)CC1 | 6% |
| COc1ccc(S(=O)(=O)NC(=O)c2c(C)noc2C(C)C)cc1C | 0.495% |
| COc1ccc(CCN2CCOC(Cn3nc(C)nc3C)C2)cc1 (configuration not stated) | 2.29% |
| Cc1cc(-c2nc(-c3cccc(CN4CCOCC4)c3)no2)no1 | -7.33% |
| O=C(NCc1ncc[nH]1)c1c(F)cccc1I | -6.78% |
| COCc1ccccc1C(=O)NS(=O)(=O)c1ccc2c(c1)CCC(=O)N2 | -1.74% |
| Cc1ccccc1OCCC(=O)N(C)Cc1c(C)noc1C | -8.73% |
| CSC(C)C(=O)N1CCN(CC(C)(C)O)CC1 (configuration not stated) | -10.2% |
| NC(=O)N1CCC(C(=O)NC2CCc3nccn3C2)CC1 (configuration not stated) | -2.09% |
| N#Cc1ccc(NCC(O)c2ccco2)c(C(F)(F)F)c1 (configuration not stated) | -31.7% |

| Compound | cytotoxicity at 10 µM |
| --- | --- |
| COc1cc(I)c(Cl)cc1C(=O)N(C)C | 11% |
| CC(=O)c1c(F)cccc1NCC(O)C1CC1 (configuration not stated) | 13.4% |
| N#Cc1ccc(N2CCCN(CC(=O)N3CCC3)CC2)cc1 | -8.38% |
| CCn1c(CN(C)C(C)CSC)nc2c(F)cccc21 (configuration not stated) | 5.73% |
| Cc1ccccc1C(C)NC(=O)c1ccc(=O)n(C)c1 (configuration not stated) | 4.31% |
| CS(=O)(=O)CCS(=O)(=O)Cc1cc(Cl)c2c(c1)OCCCO2 | -0.0261% |
| Cc1nc(CNC(=O)C(C)(C)c2ccc(F)cc2)no1 | 6.08% |
| O=C(NCCc1ccccc1)N1CCCCC1C1OCCO1 (configuration not stated) | -45.2% |
| O=C(c1ccc[nH]1)N1CCc2ncc(Cn3cccn3)n2CC1 | -0.469% |
| Cn1ncc2c1C(COCC1CC1)CN(C(=O)c1ccoc1)C2 (configuration not stated) | -2.18% |
| CCn1ncc2c1C(COC)N(C(=O)Cc1cccs1)CC2 (configuration not stated) | -109% |
| O=C(Cc1ccco1)N1C[C@@H]2COC[C@]2(COCC2CCOCC2)C1 | -102% |
| CC(C)c1noc(CN(C)C(=O)c2ncn[nH]2)n1 | 6.2% |
| O=C(c1cn[nH]c1)N1CCC2(CCCN(Cc3ccc(F)c(F)c3)C2)C1 (configuration not stated) | 6.07% |
| CCn1cc(CN2CCCC2c2nc(C(C)C)no2)cc1C#N (configuration not stated) | 1.44% |
| CCO[C@H]1C[C@@H](O)C12CCN(C1CCN(c3ccccc3)CC1)CC2 | 4.24% |
| CCN1CCc2[nH]cnc2C12CCN(C(=O)CCc1cccs1)CC2 | 0.688% |
| Cc1cc(F)ccc1C(=O)N1CCN(C)C2(CCC(=O)N(C)CC2)C1 (configuration not stated) | 4.78% |
| CCn1cc(CN2CCCC2c2nc(-c3ccccc3)no2)cc1C#N (configuration not stated) | 0.165% |
| Cc1oncc1C(=O)N1CCC(O)(CN2CCOCC2)C(C)(C)C1 (configuration not stated) | -5.26% |
| COc1cccc(CC2CN(C3CCC3)CCO2)c1 (configuration not stated) | 0.388% |
| N#Cc1cccc(N2CCCC(CO)(CCOc3ccccc3)C2)n1 (configuration not stated) | -47.2% |
| Cc1cccnc1N1CCC(c2nccn2Cc2cscn2)CC1 | -0.65% |

| Compound | cytotoxicity at 10 µM |
| --- | --- |
| Cc1nc2c(c(NCCc3nc4c(s3)CCCC4)n1)CCNCC2 | -7.33% |
| O=C(CCC1CCN(C2Cc3ccccc3C2)CC1)NCC1CCCO1 (configuration not stated) | 7.36% |
| Cn1ncc(N2CCOC(CCNC(=O)CO)C2)cc1=O (configuration not stated) | -8.58% |
| Cc1nc(NC(=O)N(C)Cc2ccsc2)nn1C | 1.81% |
| CCSCCNc1nc2c(s1)c(C)nn2C | -0.145% |
| CCCc1nc(N[C@H]2COC[C@@H]2N2CCCC2)c2cnn(C)c2n1 | -6.56% |
| CN(C)S(=O)(=O)NCc1cccnc1Oc1ccccc1 | 1.6% |
| CNc1ncc(CN(C)C(=O)c2cccc(-n3cccn3)c2)cn1 | -2.38% |
| CCC(NS(=O)(=O)c1ccc(C(=O)NC2CC2)cc1)c1ccnn1C (configuration not stated) | 9.65% |
| CCc1cccc(C)c1NC(=O)c1ccccc1N(C)S(C)(=O)=O | 17.8% |
| Cc1ccc(OC2(C(=O)O)CCN(C/C=C/c3ccco3)CC2)c(C)n1 | 0.449% |
| CN(C(=O)c1ccccc1NCC(=O)O)C(C1CC1)C1CC1 | 1.73% |
| Cc1nc(NC(=O)NC2CC(=O)N(C)C2)nn1C (configuration not stated) | -12.2% |
| N#Cc1cc2c(=O)n(CC(O)Cc3ccccc3)ccc2[nH]c1=O (configuration not stated) | 2.86% |
| Cc1cccc(CN2CCCC(O)(CNCCN3CCCCC3)C2=O)c1 (configuration not stated) | 1.02% |
| CC(C)=CCN1CCN(C(=O)COc2ccccc2)[C@H]2CS(=O)(=O)C[C@H]21 | -1.64% |
| Cc1csc(N2CCN(CC(=O)N3CCNC3=O)CC2C)n1 (configuration not stated) | -12.4% |
| CCc1nc(C2CCCN2CC(=O)NCCc2ccsc2)no1 (configuration not stated) | -2.81% |
| N#CC1(C(=O)N2CCN(Cc3cscn3)CC2)CCCCC1 | -3.27% |
| CCc1noc(CN2CCCN(C(C)=O)CC2)n1 | -1.25% |
| CCn1cc(CN2CCCN(C(=O)c3ccc(C#N)cc3)CC2)cn1 | 1.8% |
| CCCc1nc(CN2CCCN(Cc3nccn3C)CC2)no1 | -3.33% |
| Cc1nc(C)n(CC2CN(CCCOc3ccc(F)cc3)CCO2)n1 (configuration not stated) | -4.26% |

| Compound | cytotoxicity at 10 µM |
| --- | --- |
| OC(CNCCn1cccn1)c1ccc(Br)cc1 (configuration not stated) | -19.9% |
| COc1ccccc1S(=O)(=O)Nc1ccc2c(C(=O)O)c[nH]c2c1 | -11.1% |
| CCOCC(O)CN1CCN(C(=O)Cc2ccccc2Cl)CC1 (configuration not stated) | -1.19% |
| NC(=O)c1cnn2c1NCC(CNCCc1ccco1)C2 (configuration not stated) | 1.46% |
| CC(NC(=O)Nc1cc(F)ccc1N1CCCCC1)c1nncn1C (configuration not stated) | -3.36% |
| Cn1cc(-c2nc(CNCCn3cccn3)cs2)cn1 | -13% |
| Cc1nc(C2CCNC2)nc2c1CCC(=O)N2CC(C)C (configuration not stated) | 2.04% |
| O=C(NC1CC1)[C@@]12CCO[C@@H]1CCN(Cc1ccc3c(c1)OCO3)C2 | -2.87% |
| CCOC1COC2(CCN(Cc3cccc(C)n3)CC2)C1 (configuration not stated) | 11.8% |
| O=C([C@H]1CC[C@@H]2[C@@H](CCN2C2CCOCC2)O1)N1CCOCC1 | -0.824% |
| CC(C)N(C)Cc1cc(=O)n2c(n1)CN(S(=O)(=O)C1CC1)CCC2 | 0.819% |
| COCCN1CCO[C@H]2CN(Cc3cccc(C)n3)C[C@H]21 | -116% |
| Cn1cc(-c2ncnc3c2CCN(CC2CCOC2)CC3)cn1 (configuration not stated) | -112% |
| Cc1ccc(N2CCO[C@H]3CN(Cc4cnn(C)c4)C[C@H]32)nn1 | 3.86% |
| CC(C)N(C)Cc1cncc2c1CCN(C1CCOCC1)C2 | 5.88% |
| Cc1ccc(CN2CCn3c(COc4cccnc4)cnc3C2C)o1 (configuration not stated) | -111% |
| CN(C)[C@@H]1CN(Cc2ccoc2)C[C@@H]2CCCO[C@@H]21 | 1.93% |
| COc1ncccc1C(=O)N1CCC2(CC1)CC(OC)CO2 (configuration not stated) | -97% |
| CN1C(=O)[C@@H]2CC[C@H]1CN(C(=O)c1sccc1S(N)(=O)=O)C2 | 5.6% |
| CC=C(C)C(=O)NS(=O)(=O)c1ccc(Cl)cn1 | 7.04% |
